Laboratory results from ChEMBL document CHEMBL4428054, “Synthesis of Fluorescent Binaphthyl Amines That Bind c-MYC G-Quadruplex DNA and Repress c-MYC Expression” (J Med Chem, 2016).
Activity calls are given as the source filed them. The calls are words filed in the database; no cut-off is given here.

How the values were obtained:
[1] = test system: HeLa; experiment: Cell cycle arrest in human HeLa cells assessed as accumulation at S phase at 5 uM incubated for 24 hrs by propidium iodide staining based flow cytometry (reference value: 10.8%); type: functional
[2] = test system: Quadruplex DNA; experiment: Stabilization of 5'-FAM and 3'-TAMRA-labeled c-MYC G-quadruplex (unknown origin) assessed as change in melting temperature at 1 uM by FRET assay; type: nucleic-acid assay; conditions: unidentified
Outline: (§1)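 FRET melting of dual-labelled (5′-FAM/3′-TAMRA) promoter quadruplexes or duplex in 60 mM potassium cacodylate buffer, pH 7.4. ΔTm is taken against ligand-free Tm. The ligand was tested across a concentration series. Maximum measurable Tm is 93 °C.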

[3] = Drug localization in nucleus of human HeLa cells at 5 uM incubated for 2 hrs by fluorescence microscopy; type: ADME, subcellular
Outline: (§2)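 Intrinsic ligand fluorescence imaged by fluorescence microscopy in HeLa cells after 2 h at 5.0 μM. Merged images were used to assign nuclear versus cytoplasmic localisation.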

[4] = biological target: Quadruplex DNA; experiment: Binding affinity to pre-annealed k-RAS G-quadruplex (unknown origin) in 100 mM KCl, 10 mM Tris.HCl at pH 7.4 by fluorescence spectroscopy relative to untreated control; type: nucleic-acid assay, unidentified
Outline: (§3)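 Fluorescence titration in 100 mM KCl, 10 mM Tris·HCl, pH 7.4. Excitation was 350 nm and emission was read at the 430 nm maximum. Ligand (1 μM for c-MYC) was titrated with increasing quadruplex or ds DNA, up to 20 equiv. Change in intensity was scored, and Kd was derived from the titration curves.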

[5] = test system: Quadruplex DNA; experiment: Binding affinity to pre-annealed c-MYC G-quadruplex (unknown origin) assessed as increase in fluorescence intensity at 1 uM in 100 mM KCl, 10 mM Tris.HCl at pH 7.4 by fluorescence spectroscopy relative to untreated control; type: nucleic-acid assay; conditions: unidentified; outline: as §3
[6] = biological target: Quadruplex DNA; experiment: Binding affinity to pre-annealed c-KIT1 G-quadruplex (unknown origin) in 100 mM KCl, 10 mM Tris.HCl at pH 7.4 by fluorescence spectroscopy relative to untreated control; type: nucleic-acid assay, unidentified; outline: as §3
[7] = test system: Quadruplex DNA; experiment: Binding affinity to c-MYC G-quadruplex (unknown origin) assessed as induction of chemical shift perturbations of imino protons by 1H-NMR spectroscopy; type: nucleic-acid assay; conditions: unidentified
Outline: (§4)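 1D 1H NMR of c-MYC quadruplex DNA at different ligand:DNA ratios, monitoring imino and aromatic regions against partial signal assignments. Chemical shift perturbation or line broadening was noted separately at ratios below 1 and at ratios of 1 or above.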

[8] = test system: HeLa; experiment: Effect on GAPDH mRNA expression in human HeLa cells at 1 to 5 uM incubated for 24 hrs by RT-PCR method; type: ADME, cell-based
[9] = biological target: Quadruplex DNA; experiment: Binding affinity to pre-annealed c-MYC G-quadruplex (unknown origin) in 10 mM Tris.HCl buffer containing 100 mM KCl at pH 7.4 by UV/Visible spectroscopy; type: nucleic-acid assay, unidentified
Outline: (§5)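 UV–vis titration of 20 μM ligand with preannealed c-MYC quadruplex (0–1.4 equiv) in 100 mM KCl, 10 mM Tris·HCl, pH 7.4. Hypochromicity was followed at the 362 nm ligand band, because the 298 nm band overlaps DNA absorbance. Kd was fitted with the Hill 1 equation.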

[10] = test system: unidentified; experiment: Selectivity for 5'-FAM and 3'-TAMRA-labeled c-MYC G-quadruplex (unknown origin) over 5'-FAM and 3'-TAMRA-labeled c-KIT2 G-quadruplex (unknown origin)
[11] = Selectivity for 5'-FAM and 3'-TAMRA-labeled c-MYC G-qudaruplex (unknown origin) over 5'-FAM and 3'-TAMRA-labeled c-KIT1 G-qudaruplex (unknown origin)
[12] = test system: Quadruplex DNA; experiment: Binding affinity to pre-annealed c-MYC G-quadruplex (unknown origin) assessed as hypochromacity at 20 uM in 10 mM Tris.HCl buffer containing 100 mM KCl at pH 7.4 by UV/Visible spectroscopy; type: nucleic-acid assay; conditions: unidentified; outline: as §5
[13] = test system: HeLa; experiment: Induction of apoptosis in human HeLa cells assessed as late apoptotic cells level at 5 uM incubated for 24 hrs by Annexin V-FITC staining based flow cytometry (reference value: 0.8%); type: functional
[14] = test system: Quadruplex DNA; experiment: Stabilization of 5'-FAM and 3'-TAMRA-labeled c-KIT2 G-quadruplex (unknown origin) assessed as change in melting temperature at 1 uM in presence of 100 nM to 10 uM dsDNA by FRET assay; type: nucleic-acid assay; conditions: unidentified
[15] = test system: A549; experiment: Cytotoxicity against human A549 cells incubated for 24 hrs by MTT assay; type: functional, cell-based; conditions: A549, 24 h
Outline: (§6)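 MTT growth-inhibition assay in HeLa, A549 and mouse C2C12 cells. Cells given 0.1% DMSO served as control. IC50 values were reported.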

[16] = test system: HeLa; experiment: Cytotoxicity against human HeLa cells incubated for 24 hrs by MTT assay; type: functional, cell-based; outline: as §6
[17] = test system: unidentified; experiment: Selectivity for 5'-FAM and 3'-TAMRA-labeled c-MYC G-quadruplex (unknown origin) over 5'-FAM and 3'-TAMRA-labeled k-RAS G-quadruplex (unknown origin)
[18] = test system: Quadruplex DNA; experiment: Stabilization of c-MYC G-quadruplex in human HeLa cells assessed as reduction in c-MYC mRNA level at 5 uM incubated for 24 hrs by RT-PCR method; type: cell-based; set-up: scale not given: the % may be the effect or the level left
Outline: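 qRT-PCR on HeLa cells treated 24 h at 1.0, 2.5 or 5.0 μM. c-MYC mRNA was normalised to GAPDH and compared with 0.1% DMSO-treated control.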

[19] = test system: Quadruplex DNA; experiment: Stabilization of c-MYC G-quadruplex in human HeLa cells assessed as reduction in c-MYC mRNA level at 5 uM incubated for 24 hrs by Western blot method; type: cell-based; set-up: scale not given: the % may be the effect or the level left; conditions: in the assay text read “c-MYC protein level” for “c-MYC mRNA level”
Outline: (§7)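 Western blot of HeLa lysates after 24 h at 1, 2.5 or 5 μM, with DMSO control. c-MYC was probed, GAPDH served as loading control, and bands were quantified by densitometry.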

[20] = test system: HeLa; experiment: Effect on GAPDH protein expression in human HeLa cells at 1 to 5 uM incubated for 24 hrs by Western blot method; type: ADME, cell-based; outline: as §7
[21] = Drug localization in cytoplasm of human HeLa cells at 5 uM incubated for 2 hrs by fluorescence microscopy; type: ADME, subcellular; outline: as §2
[22] = biological target: Quadruplex DNA; experiment: Binding affinity to pre-annealed c-KIT2 G-quadruplex (unknown origin) in 100 mM KCl, 10 mM Tris.HCl at pH 7.4 by fluorescence spectroscopy relative to untreated control; type: nucleic-acid assay, unidentified; outline: as §3
[23] = test system: Quadruplex DNA; experiment: Stabilization of 5'-FAM and 3'-TAMRA-labeled k-RAS G-quadruplex (unknown origin) assessed as change in melting temperature at 1 uM in presence of 100 nM to 10 uM dsDNA by FRET assay; type: nucleic-acid assay; conditions: unidentified
[24] = test system: dsDNA; experiment: Binding affinity to dsDNA (unknown origin) in 10 mM Tris.HCl buffer containing 100 mM KCl at pH 7.4 by UV/Visible spectroscopy; type: nucleic-acid assay
[25] = test system: dsDNA; experiment: Stabilization of 5'-FAM and 3'-TAMRA-labeled dsDNA (unknown origin) assessed as change in melting temperature at 1 uM by FRET assay; type: nucleic-acid assay; outline: as §1
[26] = test system: Quadruplex DNA; experiment: Stabilization of 5'-FAM and 3'-TAMRA-labeled c-MYC G-quadruplex (unknown origin) assessed as change in melting temperature at 1 uM in presence of 100 nM to 10 uM dsDNA by FRET assay; type: nucleic-acid assay; conditions: unidentified
[27] = test system: Quadruplex DNA; experiment: Stabilization of 5'-FAM and 3'-TAMRA-labeled c-MYC G-quadruplex (unknown origin) assessed as change in melting temperature at 3 uM by FRET assay; type: nucleic-acid assay; conditions: unidentified; outline: as §1
[28] = test system: HeLa; experiment: Cell cycle arrest in human HeLa cells assessed as accumulation at G2/M phase at 5 uM incubated for 24 hrs by propidium iodide staining based flow cytometry (reference value: 25.5%); type: functional
[29] = test system: dsDNA; experiment: Stabilization of 5'-FAM and 3'-TAMRA-labeled dsDNA (unknown origin) assessed as change in melting temperature at 5 uM by FRET assay; type: nucleic-acid assay; outline: as §1
[30] = test system: Quadruplex DNA; experiment: Stabilization of 5'-FAM and 3'-TAMRA-labeled k-RAS G-quadruplex (unknown origin) assessed as change in melting temperature at 1 uM by FRET assay; type: nucleic-acid assay; conditions: unidentified; outline: as §1
[31] = test system: HeLa; experiment: Induction of apoptosis in human HeLa cells assessed as viable cell level at 5 uM incubated for 24 hrs by Annexin V-FITC staining based flow cytometry; type: functional
[32] = test system: C2C12; experiment: Cytotoxicity against mouse C2C12 cells incubated for 24 hrs by MTT assay; type: cell-based; conditions: C2C12, 24 h; outline: as §6
[33] = test system: Quadruplex DNA; experiment: Stabilization of 5'-FAM and 3'-TAMRA-labeled c-KIT2 G-quadruplex (unknown origin) assessed as change in melting temperature at 1 uM by FRET assay; type: nucleic-acid assay; conditions: unidentified; outline: as §1
[34] = test system: Quadruplex DNA; experiment: Binding affinity to c-MYC G-quadruplex (unknown origin) assessed as induction of line broadening of imino protons by 1H-NMR spectroscopy; type: nucleic-acid assay; conditions: unidentified; outline: as §4
[35] = test system: Quadruplex DNA; experiment: Effect on parallel topology of c-MYC G-quadruplex (unknown origin) at 0 to 5 equivalent by CD spectroscopy; type: nucleic-acid assay; conditions: unidentified
[36] = test system: HeLa; experiment: Induction of apoptosis in human HeLa cells assessed as early apoptotic cells level at 5 uM incubated for 24 hrs by Annexin V-FITC staining based flow cytometry (reference value: 1.1%); type: functional
[37] = test system: Quadruplex DNA; experiment: Stabilization of 5'-FAM and 3'-TAMRA-labeled c-KIT1 G-quadruplex (unknown origin) assessed as change in melting temperature at 1 uM by FRET assay; type: nucleic-acid assay; conditions: unidentified; outline: as §1
[38] = test system: Quadruplex DNA; experiment: Stabilization of 5'-FAM and 3'-TAMRA-labeled c-KIT1 G-quadruplex (unknown origin) assessed as change in melting temperature at 1 uM in presence of 100 nM to 10 uM dsDNA by FRET assay; type: nucleic-acid assay; conditions: unidentified
[39] = test system: HeLa; experiment: Cell cycle arrest in human HeLa cells assessed as accumulation at G0/G1 phase at 5 uM incubated for 24 hrs by propidium iodide staining based flow cytometry (reference value: 61.5%); type: functional
[40] = test system: HeLa; experiment: Cell cycle arrest in human HeLa cells assessed as accumulation at subG1 phase at 5 uM incubated for 24 hrs by propidium iodide staining based flow cytometry (reference value: 2.2%); type: functional
[41] = biological target: Quadruplex DNA; experiment: Binding affinity to pre-annealed c-MYC G-quadruplex (unknown origin) in 100 mM KCl, 10 mM Tris.HCl at pH 7.4 by fluorescence spectroscopy relative to untreated control; type: nucleic-acid assay, unidentified; outline: as §3
[42] = test system: HeLa; experiment: Induction of apoptosis in human HeLa cells assessed as necrotic cells level at 5 uM incubated for 24 hrs by Annexin V-FITC staining based flow cytometry (reference value: 0.1%); type: functional
[43] = test system: dsDNA; experiment: Binding affinity to 20 equivalents of dsDNA (unknown origin) in 100 mM KCl, 10 mM Tris.HCl at pH 7.4 by fluorescence spectroscopy relative to untreated control; type: nucleic-acid assay; outline: as §3

ΔTm [2]: 15 °C
Drug uptake [3]: Active
Kd [4]: 13 µM
fold change (FC) [5]: 1.2
Kd [6]: 19.4 µM
Activity [7]: Active
Kd [9]: 22.6 µM
Selectivity ratio [10]: 3 to 5
Selectivity ratio [11]: 3 to 5
Activity [12]: 18%
Activity [14]: Active
Selectivity ratio [17]: 3 to 5
Drug uptake [21]: Active
Kd [22]: 14.1 µM
Activity [23]: Active
Activity [24]: inactive
ΔTm [25]: 1 °C
Activity [26]: Active
ΔTm [27]: 23 °C
Activity [29]: inactive
ΔTm [30]: 18 °C
ΔTm [33]: 7 °C
Activity [34]: Active
Activity [35]: inactive
ΔTm [37]: 9 °C
Activity [38]: Active
Kd [41]: 21.4 µM
Activity [43]: inactive
SMILES: CN(C)CCCNC(=O)c1ccc(Nc2ccc(-c3ccc(Nc4ccc(C(=O)NCCCN(C)C)cc4)c4ccccc34)c3ccccc23)cc1
Activity [1]: 5.3%
Activity [8]: Non-Toxic
Activity [13]: 3.6%
IC50 [15]: ≥ 40 µM
IC50 [16]: 7.24 µM
Activity [18]: 27%
Activity [19]: 36%
Activity [20]: Non-Toxic
Activity [28]: 8.6%
Activity [31]: Active
IC50 [32]: ≥ 40 µM
Activity [36]: 37.9%
Activity [39]: 46.9%
Activity [40]: 39.2%
Activity [42]: 0.5%
